Laboratory results taken from ChEMBL document CHEMBL1137398, “Synthesis and immunobiological activity of an original series of acyclic lipid a mimics based on a pseudodipeptide backbone” (J Med Chem, 2006).
Values after ≈ are worked out from the molar mass of the structure shown. Active and inactive are the calls of the source. The rule behind the calls is not given here.

Tests used:
Limulus = experiment: Endotoxicity against horseshoe crab blood at 0.1 mg/mL by LAL chromogenic assay; format: toxicity, organism-based; conditions: limulus polyphemus
Procedure, shortened: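 LAL chromogenic endotoxin assay with compound at 0.1 mg/mL. Average of three independent experiments.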

Macrophage = experiment: Induction of NO production in murine macrophage; format: functional, cell-based; conditions: Mus musculus
Procedure, shortened: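 Bone-marrow macrophages from six-week-old male C57BL/6 mice, differentiated 8 d in DMEM with 20% horse serum and 30% L929 supernatant. Then set to 700 000 cells/mL in DMEM with 5% FCS. Serially diluted compounds were incubated with cells in triplicate for 22 h at 37 °C, 8% CO₂. Supernatant nitrite measured by Griess reaction at 562 nm (reference 690 nm) against a standard curve. Reported as mean ± SD dose-response.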

PBMC [1] = experiment: Antagonist effect on LPS-induced IL6 production in human PBMC at 2 ug/mL; format: functional, cell-based
Procedure, shortened: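 Human PBMC from healthy donor buffy coat, isolated on Ficoll (1.077 g/mL). Cultured at 1 × 10⁶ viable cells/well in RPMI-1640 with 10% FCS, penicillin/streptomycin and L-glutamine. Pre-incubated 90 min at 37 °C, 5% CO₂ with compound at final 0.02, 0.2, 2 or 20 µg/mL. E. coli LPS (055:B5) then added at 0.01 µg/mL. After 24 h, supernatant IL-6 measured by ELISA.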

PBMC [2] = experiment: Induction of IL6 production in human PBMC at 20 ug/ml relative to LPS; format: functional, cell-based
Procedure, shortened: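 Human PBMC isolated on Ficoll from donor buffy coat. Cultured at 1 × 10⁶ viable cells/well in RPMI-1640 with 10% FCS and antibiotics. Incubated at 37 °C, 5% CO₂ with compound at final 20 µg/mL. Controls were medium alone and E. coli LPS (055:B5). Supernatant harvested at 24 h and IL-6 measured by ELISA; detection limit 10 pg/mL.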

Oryctolagus cuniculus [3] = experiment: Induction of pyrogenicity in rabbit assessed as increase in temperature at 0.001 mg/kg, iv; format: functional, organism-based; design: dose 0.001 mg/kg
Procedure, shortened: (§1)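 Rabbit pyrogenicity test, iv injection, with water as control. Read-out is the summed temperature rise in three rabbits (°C), scored pass, inconclusive or fail.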

Oryctolagus cuniculus [4] = experiment: Induction of pyrogenicity in rabbit assessed as increase in temperature at 0.01 mg/kg, iv; format: functional, organism-based; design: dose 0.01 mg/kg; procedure, shortened: as §1
Oryctolagus cuniculus [5] = experiment: Induction of pyrogenicity in rabbit assessed as increase in temperature at 0.1 mg/kg, iv; format: functional, organism-based; design: dose 0.1 mg/kg; procedure, shortened: as §1

Row | EC50 (Macrophage) [µg/mL] | Compound | Activity (Limulus) [EU/ml] | Activity (PBMC [1]) | Activity (PBMC [2]) | Activity (Oryctolagus cuniculus [3]) | Activity (Oryctolagus cuniculus [4]) | Activity (Oryctolagus cuniculus [5])
1 | 0.55 (≈ 0.542 µM) | CCCCCCCCCCCC(=O)O[C@H](CCCCCCCCCCC)CC(=O)N[C@H](CCOP(=O)(O)O)C(=O)NCCC[C@H](COP(=O)(O)O)NC(=O)C[C@H](O)CCCCCCCCCCC | 1072 | Active | inactive | – | – | –
2 | 3.53 | CCCCCCCCCCCC(=O)O[C@H](CCCCCCCCCCC)CC(=O)NC(CCOP(=O)(O)O)C(=O)NCCC[C@H](CO)NC(=O)C[C@H](O)CCCCCCCCCCC (mixture of isomers) | 16238 | inactive | – | inactive | inactive | Active

The remaining lines, values behind:

Row | Compound | EC50 (Macrophage) [µg/mL] | Activity (Limulus) [EU/ml] | Activity (PBMC [1]) | Activity (PBMC [2]) | Activity (Oryctolagus cuniculus [3]) | Activity (Oryctolagus cuniculus [4]) | Activity (Oryctolagus cuniculus [5])
3 | CCCCCCCCCCCC(=O)O[C@H](CCCCCCCCCCC)CC(=O)N[C@H](CCOP(=O)(O)O)C(=O)NCCC[C@H](CO)NC(=O)C[C@H](O)CCCCCCCCCCC | 1.85 (≈ 1.98 µM) | 14257 | inactive | – | – | – | –
4 | CCCCCCCCCCCC(=O)O[C@H](CCCCCCCCCCC)CC(=O)N[C@H]1[C@H](OC[C@H]2O[C@H](OP(=O)(O)O)[C@H](NC(=O)C[C@H](O)CCCCCCCCCCC)[C@@H](O)[C@@H]2O)O[C@H](CO)[C@@H](OP(=O)(O)O)[C@@H]1O [DEFOSLIMOD] | 0.025 (≈ 0.022 µM) | – | – | – | – | – | –
5 | CCCCCCCCCCCC(=O)O[C@H](CCCCCCCCCCC)CC(=O)N[C@@H](CCOP(=O)(O)O)C(=O)NCCC[C@H](CO)NC(=O)C[C@H](O)CCCCCCCCCCC | 6.86 (≈ 7.34 µM) | 9320 | inactive | – | – | – | –
6 | CCCCCCCCCCCC(=O)O[C@H](CCCCCCCCCCC)CC(=O)N[C@@H](CCOP(=O)(O)O)C(=O)NCCC[C@H](COP(=O)(O)O)NC(=O)C[C@H](O)CCCCCCCCCCC | 0.15 (≈ 0.148 µM) | 240 | Active | inactive | – | – | –
7 | CCCCCCCCCCCC(=O)O[C@H](CCCCCCCCCCC)CC(=O)NC(CCOP(=O)(O)O)C(=O)NCCC[C@H](COP(=O)(O)O)NC(=O)C[C@H](O)CCCCCCCCCCC (mixture of isomers) | 0.083 | 874 | Active | inactive | inactive | inactive | –
